Bioassay records: PubChem BioAssay, several laboratories
Shown are actives, neighbours in structure and some others; about 1.6% of the full set was active somewhere.
14-3-3 Bad PPI – disrupts binding of bovine 14-3-3 zeta to phospho-Bad peptide. actives 0.71% (n = 220,000). AID 781. TR-FRET 14-3-3zeta/Dy647-pBad peptide displacement, 1 h. inhibition, % at 21.7 µM;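 active means inhibition above about 70%, limit read from the data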
eIF4E-4G inh – inhibitors of eIF4E and eIF4G interaction in translation initiation; actives 0.37% (n = 220,000); TR-FRET eIF4E-eIF4GI(517-606) binding, 2 h; P63073+Q04637; inhibition, % at 21.7 µM
NCF1 inh – p47phox (human) inhibition; P14598; p47phox/p22phox peptide binding, fluorescence polarization, 2 h; inhibition, % at 24.7 µM; actives 0.53% (n = 220,000); AID 1274
Target sequence (P14598 whole entry, looked up): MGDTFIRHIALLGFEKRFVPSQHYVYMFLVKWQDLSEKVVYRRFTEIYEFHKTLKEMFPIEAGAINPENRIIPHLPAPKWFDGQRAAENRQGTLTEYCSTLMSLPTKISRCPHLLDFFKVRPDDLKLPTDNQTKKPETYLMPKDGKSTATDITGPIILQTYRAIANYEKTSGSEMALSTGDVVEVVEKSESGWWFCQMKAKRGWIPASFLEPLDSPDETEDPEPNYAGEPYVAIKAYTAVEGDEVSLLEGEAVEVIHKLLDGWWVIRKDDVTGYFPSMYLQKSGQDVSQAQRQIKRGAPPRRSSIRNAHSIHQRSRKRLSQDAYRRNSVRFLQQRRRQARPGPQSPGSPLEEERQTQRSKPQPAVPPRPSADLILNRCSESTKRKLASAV
UBC9 SUMO inh – inhibitors of human SUMOylation (UBC9); inhibition, % at 35 µM; P63279; HTRF SUMOylation assay, SAE1/SAE2 + UBC9, in vitro; actives 0.36% (n = 290,000); in the data active means inhibition above about 50%, passing the limit was not always enough
Target sequence (P63279 whole entry, looked up): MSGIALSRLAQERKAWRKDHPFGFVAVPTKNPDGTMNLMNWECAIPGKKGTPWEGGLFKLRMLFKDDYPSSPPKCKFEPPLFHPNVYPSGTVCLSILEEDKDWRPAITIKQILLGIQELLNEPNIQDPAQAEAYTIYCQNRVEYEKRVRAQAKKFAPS
p97 ATPase inh – human p97 ATPase inhibition | recombinant p97 ATPase, Kinase-Glo ATP luminescence, 3 h | P55072 | inhibition, % at 8 µM | actives 0.42% (n = 220,000); in the data active means inhibition above about 15%
TbMetRS inhib – blocks T. brucei methionyl-tRNA synthetase activity. purified T. brucei MetRS, ATP depletion, Kinase-Glo luminescence. inhibition, % at 11.9 µM. actives 0.4% (n = 360,000). AID 624268;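 active means inhibition above a per-plate cutoff of the control wells' mean inhibition plus 3 SD, cut at about 5.5% in these data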
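System: purified T. brucei MetRS enzyme / Detection: Kinase-Glo luciferase luminescence reporting remaining unconsumed ATP / Medium: HEPES buffer with MgCl2, KCl, DTT, spermine, BSA, pyrophosphatase / Replication: singlicate, one well per compound / Evaluation: percent inhibition relative to median high and low control wells / Schedule: 2 h aminoacylation at 25 °C after 15 min preincubation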
Tb MetRS conf – Trypanosoma brucei MetRS inhibition confirmed | inhibition, % at 11.9 µM | T. brucei MetRS enzyme, luminescence (ATP depletion) | actives 93% (n = 1,400) | shares compounds with TbMetRS inhib; in the data active means inhibition above about 7%
Jurkat cytotox – kills Jurkat cells in T. brucei MetRS counterscreen. inhibition, % at 8.3 µM. AID 624413. Jurkat cells viability, ATP luminescence. actives 12% (n = 1,400). shares compounds with TbMetRS inhib; in the data active means inhibition above about 15%
TbMetRS FP orth – T. brucei MetRS inhibition, orthogonal assay; actives 44% (n = 1,400); purified T. brucei MetRS, fluorescence polarization; shares compounds with TbMetRS inhib; AID 651607; inhibition, % at 11.9 µM; in the data active means inhibition above about 17%
Numbers stand for hits; n = inactive; x = not tested or not shown.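 How the source made its calls, unless noted: active means inhibition above about 30% (limit read from the data); inactive means the rest.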

SMILES	14-3-3 Bad PPI	eIF4E-4G inh	NCF1 inh	UBC9 SUMO inh	p97 ATPase inh	TbMetRS inhib	Tb MetRS conf	Jurkat cytotox	TbMetRS FP orth
COc1cccc(/C=N/Nc2nc3ccccc3[nH]2)c1O	n	n	n	n	n	8.8	10	96	n
CC(C)(C)C1c2[nH]c3ccccc3c2CCN1Cc1cccc(OCCO)c1 (centres undefined)	n	n	n	n	n	9.1	7.1	n	n
CC1(C(=O)NS(=O)(=O)c2cccs2)CCN1C(=O)c1ccco1 (centres undefined)	x	x	x	x	x	n	x	x	x
Cc1ccc(NC2CCCN(C(=O)c3cccs3)C2)cc1C (centres undefined)	x	x	x	n	x	n	x	x	x
Clc1ccc(OCc2nc(-c3ccccn3)no2)c(Br)c1	n	n	n	n	n	5.8	6.5	n	n
O=C(C(=O)N1CCCc2ccccc21)c1c[nH]c2ccccc12	n	n	n	n	n	8.2	12.7	n	n
O=C(O)CCc1ccc(-c2ccc(Br)cc2)n1-c1ccc(O)cc1	x	x	x	n	x	5.7	16	n	n
c1ccc(CC2CCN(C(c3cccs3)c3nnnn3C3CCCC3)CC2)cc1 (centres undefined)	n	n	n	n	n	n	x	x	x
NC(=O)c1ccc(/C(N)=N/S(=O)(=O)c2cc(C(F)(F)F)cc(C(F)(F)F)c2)cc1	n	n	n	n	n	n	x	x	x
COc1ccc(OC)c(NP2(=O)OCC(C)([N+](=O)[O-])CO2)c1 (centres undefined)	x	x	x	x	x	n	x	x	x
O=C(Nc1ccc2c(c1)CCO2)Nc1nnc([C@H]2C[C@H](O)[C@@H](CO)O2)s1	x	x	x	x	x	n	x	x	x
COc1cccc(CN2CCCC(C(=O)Nc3ccc(-c4cscn4)cc3)C2)c1 (centres undefined)	x	x	x	n	x	7.4	27.9	n	n
COc1ccc(CNC(=O)CSc2nnc3c(n2)[nH]c2ccc(OC)cc23)cc1	x	x	x	n	x	7.6	35	n	22
COc1ccc(CNC(=O)CSc2nnc3c(n2)[nH]c2ccc(F)cc23)cc1	x	x	x	n	x	33	92	n	66
COc1cc(/C=N/Nc2nc3ccccc3[nH]2)cc(OC)c1O	n	n	n	n	n	8.5	14	30	33
O=C(CSc1nnc2c(n1)[nH]c1ccc(F)cc12)NCc1ccc(F)cc1	x	x	x	n	x	17	71	n	49
CCc1ccc2c(CC(=O)NNC(=O)c3ccncc3)coc2c1	x	x	x	x	x	n	x	x	x
COc1cc(C2CC(=O)C3=C(C2)Nc2ncnn2C3c2cccs2)cc(OC)c1OC (centres undefined)	n	n	n	n	n	n	x	x	x
CCOc1ccc2nc(SCC(=O)NCc3ccc(S(N)(=O)=O)cc3)[nH]c2c1	x	x	x	n	x	n	x	x	x
COc1ccc([C@@H]2CC(=O)[C@@H]3CN(S(=O)(=O)c4ccc(C)cc4)[C@H](c4ccccc4)C[C@@H]3N2S(=O)(=O)c2ccccc2)cc1	x	x	x	x	x	n	x	x	x
Clc1ccc(OCCCCCN2CCCC2)c(Br)c1	n	n	n	n	n	6.2	13.3	n	n
O=C(Nc1ccc(F)cc1)C1CC(=O)n2c(nc3ccccc32)N1 (centres undefined)	n	n	n	n	n	18	34	n	n
CCOC(=O)C(=NC1CCS(=O)(=O)C1)NNc1ccc(Br)cc1 (centres undefined)	n	n	n	n	n	15.2	46.0	n	n
Clc1ccc(OCCCn2ccnc2)c(Br)c1	n	n	n	n	n	12.8	21.5	n	n
O=C(CN1CCN(S(=O)(=O)N2CCOCC2)CC1)Nc1ccc(Cl)c(Cl)c1	x	x	x	n	x	12.0	33.0	n	n
SMILES	14-3-3 Bad PPI	eIF4E-4G inh	NCF1 inh	UBC9 SUMO inh	p97 ATPase inh	TbMetRS inhib	Tb MetRS conf	Jurkat cytotox	TbMetRS FP orth
COc1ccc(-c2coc3c(C(=O)Nc4cccc(C(C)=O)c4)cccc23)c(C)c1	x	x	x	x	x	7.6	n	n	21
O=[N+]([O-])c1ccc(NCc2ccccc2N2CCC(CO)CC2)nc1	x	x	x	n	x	n	x	x	x
COCc1nc2oc3ccccc3c(=O)c2cc1C(=O)OC	x	x	x	n	x	n	x	x	x
COC(=O)C[C@@H]1C=C[C@H](NC(=O)Nc2cc(F)ccc2F)[C@@H](CO)O1	x	x	x	x	x	n	x	x	x
CCCCn1c(N)c(N(CC(C)C)C(=O)CSc2ccccc2C)c(=O)[nH]c1=O	x	x	x	x	x	n	x	x	x
O=C(CCCSc1nc2ccccc2[nH]1)N1CCN(c2ccc([N+](=O)[O-])cc2)CC1	n	n	n	n	n	9.2	55.0	n	n
Cc1cc(Br)ccc1SCC(=O)OCC(=O)Nc1ncc(C(F)(F)F)cc1Cl	n	n	n	n	n	n	x	x	x
COc1ccc(N2C(=O)C(CC(=O)Nc3ccc(Cl)cc3)N(NC(=O)c3cccc(F)c3)C2=S)cc1 (centres undefined)	n	n	n	n	n	39	51	n	24
C[C@H](CO)N1C[C@H](C)[C@@H](CN(C)S(=O)(=O)c2cccs2)Oc2c(NC(=O)CCC(F)(F)F)cccc2C1=O	x	x	x	x	x	n	x	x	x
O=C(COC(=O)CCCOc1ccc(Cl)cc1Cl)NCc1ccccc1	n	n	n	n	n	40	57	n	43
CCCCCCCCN1C(=O)[C@H](CC(=O)NCCc2ccccc2OC)C[C@@]2(C(=O)OC)CC(C)(C)CC=C12	x	x	x	x	x	n	x	x	x
COCCNC(=O)c1c(N)n(-c2ccccc2)c2nc3ccccc3nc12	n	n	n	n	n	n	x	x	x
Brc1ccccc1OCCCCCN1CCCC1	n	n	n	n	n	x	x	x	x
O=C(/C=C/c1ccc(Cl)cc1Cl)Nc1ccncc1	n	n	n	n	n	n	x	x	x
O=C(Nc1ccc(N=Nc2ccccc2)c(NC(=O)C2CCCO2)c1)C1CCCO1 (centres undefined)	n	n	n	n	n	n	x	x	x
O=C1CC(SCc2nc3ccccc3[nH]2)C(=O)N1c1cccc(F)c1 (centres undefined)	n	n	n	n	n	25.7	23.1	16.6	n
COc1cc(/C=N/Nc2nc3ccccc3[nH]2)ccc1O	n	n	n	n	n	7.9	15	n	32
Cc1noc(C)c1COC(=O)CCCOc1ccc(Cl)cc1Cl	n	n	n	n	n	7.0	19	n	n
Cc1cc(Br)c(NC(=O)COC(=O)C2CCCCC2)c(Br)c1	x	x	x	x	x	n	x	x	x
O=C(C(=O)N1CCN(Cc2ccc3c(c2)OCO3)CC1)c1c[nH]c2ccccc12	x	x	x	n	x	9.6	24.9	n	n
Cc1cc(Cl)ccc1OCCCC(=O)NCCc1nnc2ccccn12	x	x	x	n	x	7.2	14	n	n
O=C(C(=O)N1CCN(c2ccccc2Cl)CC1)c1c[nH]c2ccccc12	x	x	x	n	x	12.9	24.1	18.0	n
CC(C(=O)Nc1ccccc1-c1ccccc1)N1CCN(C(=O)c2ccccc2)CC1 (centres undefined)	n	n	n	n	n	n	x	x	x
Cc1[nH]c2ccccc2c1C(=O)C(=O)N1CCN(c2ccccc2F)CC1	x	x	x	n	x	7.2	19.9	n	n
